Results: ChEMBL document CHEMBL4261561, “Thiosemicarbazone-based selective proliferation inactivators inhibit gastric cancer cell growth, invasion, and migration” (Medchemcomm, 2017)
Blank lines part the entries; values can stand above or below the compound they belong to. The source made the active and inactive calls. The calls are words filed in the database; no cut-off is given here.

Legend:
[1] = tested on: MCF7; test: Antiproliferative activity against human MCF7 cells after 72 hrs by MTT assay; assay type: functional, cell-based; settings: MCF7, 72 h
Outline: (§1)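 Exponentially growing cells were seeded at about 3×10^3 per well and left 24 h, then given fresh medium with a range of compound concentrations for 72 h. MTT solution (5 mg/mL) was added for another 4 h. Medium was removed, formazan was dissolved in DMSO, and absorbance was read at 570 nm. IC50 was derived statistically.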

[2] = tested on: MGC-803; test: Antiproliferative activity against human MGC803 cells after 72 hrs by MTT assay; assay type: functional, cell-based; settings: MGC-803, 72 h; outline: as §1
[3] = tested on: SMMC-7721; test: Antiproliferative activity against human SMMC7721 cells after 72 hrs by MTT assay; assay type: functional, cell-based; settings: SMMC-7721, 72 h; outline: as §1
[4] = tested on: MGC-803; test: Cell cycle arrest in human MGC803 cells assessed as accumulation at S phase at 0.5 uM after 48 hrs by propidium iodide staining-based flow cytometric method (reference value: 28.84%); assay type: functional
[5] = tested on: MGC-803; test: Induction of apoptosis in human MGC803 cells assessed as late apoptotic cells at 0.5 uM after 48 hrs by Annexin-V/propidium iodide staining based flow cytometric analysis (reference value: 0.3%); assay type: functional
[6] = tested on: MGC-803; test: Induction of apoptosis in human MGC803 cells assessed as down regulation of Bcl-2 expression after 48 hrs by Western blot analysis; assay type: functional, cell-based
Outline: (§2)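 Treated MGC-803 cells were lysed on ice for 30 min in NP-40/SDS/deoxycholate/PMSF buffer. Equal protein was separated by SDS-PAGE and transferred to 0.22 µm nitrocellulose. Membranes were blocked 2 h in 5% nonfat milk/PBS, probed with primary antibody at 4°C overnight, then incubated with secondary antibody for 2 h.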

[7] = tested on: MGC-803; test: Induction of apoptosis in human MGC803 cells assessed as cell rounding up to 0.5 uM after 48 hrs by Hoechst 33258 staining based fluorescence microscopic method; assay type: functional
Outline: (§3)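 About 2×10^5 MGC-803 cells per well were treated after attachment with increasing compound concentrations for 48 h. They were fixed and stained with 20 µg/mL Hoechst-33258 for 30 min in the dark, then PBS-washed three times and viewed by fluorescence microscopy under UV excitation. Apoptotic cells were scored by nuclear condensation and fragmentation.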

[8] = tested on: MGC-803; test: Antiproliferative activity against human MGC803 cells after 48 hrs by MTT assay; assay type: functional, cell-based; settings: MGC-803, 48 h
[9] = tested on: MGC-803; test: Cell cycle arrest in human MGC803 cells assessed as accumulation at G2 phase at 0.1 uM after 48 hrs by propidium iodide staining-based flow cytometric method (reference value: 10.60%); assay type: functional
[10] = tested on: MGC-803; test: Anticlonogenic activity against human MGC803 cells at 0.1 to 0.5 uM after 7 to 14 days by crystal violet staining based assay; assay type: functional, cell-based
Outline: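 MGC-803 cells were seeded at about 1×10^3 per well and left 24 h, then grown 14 days in fresh medium with varied compound concentrations. Cells were PBS-washed, fixed in 4% paraformaldehyde for 30 min, and stained with 1% crystal violet for 30 min at 37°C before colonies were washed clear.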

[11] = tested on: MGC-803; test: Induction of apoptosis in human MGC803 cells assessed as early apoptotic cells at 0.1 uM after 48 hrs by Annexin-V/propidium iodide staining based flow cytometric analysis (reference value: 3.4%); assay type: functional
[12] = tested on: MGC-803; test: Induction of apoptosis in human MGC803 cells assessed as formation of apoptotic bodies up to 0.5 uM after 48 hrs by Hoechst 33258 staining based fluorescence microscopic method; assay type: functional, cell-based; outline: as §3
[13] = tested on: MGC-803; test: Cell cycle arrest in human MGC803 cells assessed as accumulation at S phase after 48 hrs by propidium iodide staining-based flow cytometric method; assay type: functional
[14] = tested on: MGC-803; test: Induction of apoptosis in human MGC803 cells after 48 hrs by Annexin-V/propidium iodide staining based flow cytometric analysis; assay type: functional, cell-based
[15] = tested on: MGC-803; test: Cell cycle arrest in human MGC803 cells assessed as accumulation at G2 phase at 0.25 uM after 48 hrs by propidium iodide staining-based flow cytometric method (reference value: 10.60%); assay type: functional
[16] = tested on: MGC-803; test: Cell cycle arrest in human MGC803 cells assessed as accumulation at S phase at 0.25 uM after 48 hrs by propidium iodide staining-based flow cytometric method (reference value: 28.84%); assay type: functional
[17] = tested on: MGC-803; test: Induction of apoptosis in human MGC803 cells assessed as late apoptotic cells at 0.25 uM after 48 hrs by Annexin-V/propidium iodide staining based flow cytometric analysis (reference value: 0.3%); assay type: functional
[18] = tested on: MGC-803; test: Antimigratory activity against human MGC803 cells after 48 hrs by wound healing assay; assay type: functional, cell-based
Outline: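 Confluent monolayers were scratched with a sterile pipette tip and PBS-washed. Cells were then cultured in medium containing only 1% FBS with varied compound concentrations for 48 h. Wounds were photographed under an inverted microscope at 0 h and 48 h.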

[19] = tested on: MGC-803; test: Up-regulation of E-cadherin protein expression in human MGC803 cells up to 0.5 uM after 48 hrs by Western blot analysis; assay type: functional, cell-based; outline: as §2
[20] = tested on: MGC-803; test: Cell cycle arrest in human MGC803 cells assessed as accumulation at G2 phase at 0.5 uM after 48 hrs by propidium iodide staining-based flow cytometric method (reference value: 10.60%); assay type: functional
[21] = tested on: MGC-803; test: Induction of apoptosis in human MGC803 cells assessed as early apoptotic cells at 0.5 uM after 48 hrs by Annexin-V/propidium iodide staining based flow cytometric analysis (reference value: 3.4%); assay type: functional
[22] = tested on: MGC-803; test: Cell cycle arrest in human MGC803 cells assessed as accumulation at S phase at 0.1 uM after 48 hrs by propidium iodide staining-based flow cytometric method (reference value: 28.84%); assay type: functional
[23] = tested on: MGC-803; test: Induction of apoptosis in human MGC803 cells assessed as chromatin shrinkage up to 0.5 uM after 48 hrs by Hoechst 33258 staining based fluorescence microscopic method; assay type: functional, cell-based; outline: as §3
[24] = tested on: MGC-803; test: Cell cycle arrest in human MGC803 cells assessed as accumulation at G1 phase at 0.1 uM after 48 hrs by propidium iodide staining-based flow cytometric method (reference value: 60.55%); assay type: functional
[25] = tested on: MGC-803; test: Induction of apoptosis in human MGC803 cells assessed as viable cells at 0.25 uM after 48 hrs by Annexin-V/propidium iodide staining based flow cytometric analysis (reference value: 96.1%); assay type: functional; settings: MGC-803, 48 h, read-out: Activity
[26] = tested on: MGC-803; test: Down regulation of N-cadherin protein expression in human MGC803 cells up to 0.5 uM after 48 hrs by Western blot analysis; assay type: functional, cell-based; outline: as §2
[27] = tested on: MGC-803; test: Induction of apoptosis in human MGC803 cells assessed as necrotic cells at 0.25 uM after 48 hrs by Annexin-V/propidium iodide staining based flow cytometric analysis (reference value: 0.1%); assay type: functional
[28] = tested on: MGC-803; test: Cell cycle arrest in human MGC803 cells assessed as accumulation at G1 phase at 0.5 uM after 48 hrs by propidium iodide staining-based flow cytometric method (reference value: 60.55%); assay type: functional
[29] = tested on: MGC-803; test: Induction of apoptosis in human MGC803 cells assessed as necrotic cells at 0.1 uM after 48 hrs by Annexin-V/propidium iodide staining based flow cytometric analysis (reference value: 0.1%); assay type: functional
[30] = tested on: MGC-803; test: Antiproliferative activity against human MGC803 cells after 24 hrs by MTT assay; assay type: functional, cell-based; settings: MGC-803, 24 h
[31] = tested on: MGC-803; test: Potency index, ratio of 3-AP IC50 to test compound IC50 for human MGC803 cells after 72 hrs by MTT assay; assay type: functional
[32] = tested on: MGC-803; test: Induction of apoptosis in human MGC803 cells assessed as early apoptotic cells at 0.25 uM after 48 hrs by Annexin-V/propidium iodide staining based flow cytometric analysis (reference value: 3.4%); assay type: functional
[33] = tested on: MGC-803; test: Induction of apoptosis in human MGC803 cells assessed as viable cells at 0.5 uM after 48 hrs by Annexin-V/propidium iodide staining based flow cytometric analysis (reference value: 96.1%); assay type: functional; settings: MGC-803, 48 h, read-out: Activity
[34] = tested on: MGC-803; test: Induction of apoptosis in human MGC803 cells assessed as up-regulation of Bax expression after 48 hrs by Western blot analysis; assay type: functional, cell-based; outline: as §2
[35] = tested on: MGC-803; test: Induction of apoptosis in human MGC803 cells assessed as late apoptotic cells at 0.1 uM after 48 hrs by Annexin-V/propidium iodide staining based flow cytometric analysis (reference value: 0.3%); assay type: functional
[36] = tested on: MGC-803; test: Anti-invasive activity against human MGC803 cells after 48 hrs by Hoechst 33258 staining based matrigel coated transwell assay; assay type: functional, cell-based
Outline: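 This was an invasion variant of the transwell assay, with the upper chamber precoated with Matrigel. MGC-803 cells in 1% FBS medium with varied compound concentrations were placed above 20% FBS medium. After 48 h, cells were methanol-fixed, stained with 20 µg/mL Hoechst-33258 for 30 min in the dark, and imaged.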

[37] = tested on: MGC-803; test: Cell cycle arrest in human MGC803 cells assessed as accumulation at G1 phase at 0.25 uM after 48 hrs by propidium iodide staining-based flow cytometric method (reference value: 60.55%); assay type: functional
[38] = tested on: MGC-803; test: Antimigratory activity against human MGC803 cells after 48 hrs by Hoechst 33258 staining based transwell assay; assay type: functional, cell-based
Outline: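 This was a transwell migration set-up. MGC-803 cells in medium with 1% FBS and varied compound concentrations went into the upper chamber, with 20% FBS medium below. After 48 h, chambers were PBS-washed and migrated cells were methanol-fixed. They were stained with 20 µg/mL Hoechst-33258 for 30 min in the dark and imaged on a high-content system.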

[39] = tested on: GES1; test: Cytotoxicity against human GES-1 cells after 72 hrs by MTT assay; assay type: cell-based; settings: GES1, 72 h; outline: as §1
[40] = tested on: MGC-803; test: Induction of apoptosis in human MGC803 cells assessed as necrotic cells at 0.5 uM after 48 hrs by Annexin-V/propidium iodide staining based flow cytometric analysis (reference value: 0.1%); assay type: functional
[41] = tested on: MGC-803; test: Induction of apoptosis in human MGC803 cells assessed as viable cells at 0.1 uM after 48 hrs by Annexin-V/propidium iodide staining based flow cytometric analysis (reference value: 96.1%); assay type: functional; settings: MGC-803, 48 h, read-out: Activity

IC50 [1]: > 64 µM
IC50 [2]: 16.3 µM
IC50 [3]: 35.3 µM
Compound: Oc1ccc(Cl)cc1/C=N/NC(=S)N1CCOCC1

IC50 [1]: > 64 µM
IC50 [2]: > 64 µM
IC50 [3]: > 64 µM
Compound: C/C(=N\NC(=S)N1CCOCC1)c1ccccc1N

IC50 [1]: > 64 µM
IC50 [2]: 29.2 µM
IC50 [3]: 37.3 µM
Compound: Oc1ccccc1/C=N/NC(=S)N1CCOCC1

IC50 [1]: > 64 µM
IC50 [2]: > 64 µM
IC50 [3]: > 64 µM
Compound: COc1cc(/C=N/NC(=S)N2CCOCC2)cc(OC)c1OC

Continued, compound first:

Compound: C/C(=N\NC(=S)N1CCOCC1)c1ccccc1
IC50 [1]: 44.6 µM
IC50 [2]: 32.6 µM
IC50 [3]: > 64 µM

Compound: Oc1ccccc1/C=N/NC(=S)Nc1ccccc1
IC50 [1]: 12.4 µM
IC50 [2]: 2.42 µM
IC50 [3]: 34.1 µM

Compound: C/C(=N\NC(=S)N1CCOCC1)c1ccc(O)cc1
IC50 [1]: > 64 µM
IC50 [2]: > 64 µM
IC50 [3]: > 64 µM

Compound: C/C(=N\NC(=S)Nc1ccccc1)c1cc(Cl)ccc1O
Activity [4]: 51.85%
Activity [5]: 2.3%
Activity [6]: Dose-dependent effect
Activity [7]: Active
IC50 [1]: 9.99 µM
IC50 [8]: 9.22 µM
Activity [9]: 9.73%
Activity [10]: Active
Activity [11]: 10.5%
Activity [12]: Active
Activity [13]: Dose-dependent effect
Activity [14]: Dose-dependent effect
Activity [15]: 0%
Activity [16]: 46.07%
Activity [17]: 1.3%
Activity [18]: Dose-dependent effect
Activity [19]: Active
Activity [20]: 0%
Activity [21]: 30%
Activity [22]: 32.82%
Activity [23]: Active
IC50 [2]: 0.93 µM
Activity [24]: 57.45%
viability at 0.25 µM [25]: 83.5%
Activity [26]: Active
Activity [27]: 0.2%
Activity [28]: 48.15%
Activity [29]: 0.1%
IC50 [30]: > 64 µM
Ratio IC50 [31]: 10
Activity [32]: 15.1%
IC50 [3]: 19.2 µM
viability at 0.5 µM [33]: 67.4%
Activity [34]: Dose-dependent effect
Activity [35]: 0.4%
Activity [36]: Dose-dependent effect
Activity [37]: 53.93%
Activity [38]: Dose-dependent effect
IC50 [39]: 27.9 µM
Activity [40]: 0.3%
viability at 0.1 µM [41]: 89%

Compound: C/C(=N\NC(=S)N1CCN(C(=O)OC(C)(C)C)CC1)c1cc(Cl)ccc1O
IC50 [1]: > 64 µM
IC50 [2]: 58.4 µM
IC50 [3]: > 64 µM
